Consider 9 compounds from ChEMBL document CHEMBL3779798, “Novel seleno- and thio-urea derivatives with potent in vitro activities against several cancer cell lines” (Eur J Med Chem, 2016).

Common to all, as to format: functional, cell-based
Assay [1] is described as follows: Anticancer activity against human 1205 Lu cells assessed as inhibition of cell growth after 72 hrs by MTT assay. An outline of the steps:
(§1)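 MTT assay at 3,000 cells/well. Cells treated with DMSO or seven concentrations from 0.5 to 50 µM for 24, 48 or 72 h. MTT added 3 h before the end point; formazan dissolved in DMSO and read at 570 and 630 nm. IC50 is the concentration giving 50% growth inhibition. Media: PANC-1, BxPC3 and 1205Lu in DMEM; DU145 and A549 in RPMI 1640; HT29, HCT116 and RKO in McCoy's 5A, all with 10% FBS and pen/strep, at 37 °C and 5% CO2.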

Assay [2] can be described thus: Anticancer activity against human DU145 cells assessed as inhibition of cell growth after 24 hrs by MTT assay. Particulars: DU-145, 24 h. An outline of the steps:
as §1
For orientation: Tetrazolium dyes change colour on reduction, which living cells bring about.

Assay [3] can be described thus: Anticancer activity against human PANC1 cells assessed as inhibition of cell growth after 48 hrs by MTT assay. Particulars: PANC-1, 48 h. In a few lines: as §1
A short description of assay [4]: Anticancer activity against human 1205 Lu cells assessed as inhibition of cell growth after 24 hrs by MTT assay. In a few lines: as §1
Assay [5] in a line: Anticancer activity against human DU145 cells assessed as inhibition of cell growth after 72 hrs by MTT assay. Particulars: DU-145, 72 h. In a few lines: as §1
Assay [6] in a line: Anticancer activity against human DU145 cells assessed as inhibition of cell growth after 48 hrs by MTT assay. Particulars: DU-145, 48 h. In a few lines: as §1
A short description of assay [7]: Anticancer activity against human BxPC3 cells assessed as inhibition of cell growth after 72 hrs by MTT assay. The note with it: BXPC-3, 72 h. In a few lines:
as §1

Assay [8] can be described thus: Anticancer activity against human BxPC3 cells assessed as inhibition of cell growth after 24 hrs by MTT assay. The note with it: BXPC-3, 24 h. In a few lines:
as §1

Assay [9] is described as follows: Anticancer activity against human HCT116 cells assessed as inhibition of cell growth after 72 hrs by MTT assay. The note with it: HCT-116, 72 h. In a few lines: as §1
Assay [10] can be described thus: Anticancer activity against human HCT116 cells assessed as inhibition of cell growth after 24 hrs by MTT assay. Particulars: HCT-116, 24 h. In a few lines:
as §1

For assay [11], the system named is A549. Kind of assay: Anticancer activity against human A549 cells assessed as inhibition of cell growth after 72 hrs by MTT assay. The note with it: A549, 72 h. In a few lines: as §1
A short description of assay [12]: Anticancer activity against human BxPC3 cells assessed as inhibition of cell growth after 48 hrs by MTT assay. Particulars: BXPC-3, 48 h. An outline of the steps:
as §1

The nature of assay [13]: Anticancer activity against human PANC1 cells assessed as inhibition of cell growth after 24 hrs by MTT assay. The note with it: PANC-1, 24 h. In a few lines:
as §1

A short description of assay [14]: Anticancer activity against human PANC1 cells assessed as inhibition of cell growth after 72 hrs by MTT assay. The note with it: PANC-1, 72 h. An outline of the steps: as §1
A short description of assay [15]: Anticancer activity against human HCT116 cells assessed as inhibition of cell growth after 48 hrs by MTT assay. The note with it: HCT-116, 48 h. An outline of the steps:
as §1

Assay [16] concerns A549. The assay is described as follows: Anticancer activity against human A549 cells assessed as inhibition of cell growth after 48 hrs by MTT assay. Particulars: A549, 48 h. An outline of the steps:
as §1

The nature of assay [17]: Anticancer activity against human 1205 Lu cells assessed as inhibition of cell growth after 48 hrs by MTT assay. An outline of the steps: as §1
Assay [18] deals with A549. The assay is described as follows: Anticancer activity against human A549 cells assessed as inhibition of cell growth after 24 hrs by MTT assay. Particulars: A549, 24 h. An outline of the steps:
as §1

Assay [19] has as its system HT-29. The assay is described as follows: Anticancer activity against human HT-29 cells assessed as inhibition of cell growth after 48 hrs by MTT assay. The note with it: HT-29, 48 h. An outline of the steps: as §1
For assay [20], the system named is RKO. The assay is described as follows: Anticancer activity against human RKO cells assessed as inhibition of cell growth after 48 hrs by MTT assay. In a few lines: as §1
Assay [21] has as its system HT-29. Kind of assay: Anticancer activity against human HT-29 cells assessed as inhibition of cell growth after 24 hrs by MTT assay. Particulars: HT-29, 24 h. In a few lines:
as §1

Assay [22] concerns RKO. The assay is described as follows: Anticancer activity against human RKO cells assessed as inhibition of cell growth after 72 hrs by MTT assay. In a few lines: as §1
Assay [23] concerns RKO. The assay is described as follows: Anticancer activity against human RKO cells assessed as inhibition of cell growth after 24 hrs by MTT assay. An outline of the steps: as §1
Assay [24] relates to HT-29. Kind of assay: Anticancer activity against human HT-29 cells assessed as inhibition of cell growth after 72 hrs by MTT assay. Particulars: HT-29, 72 h. In a few lines:
as §1

For `N=C(N)[Se]Cc1c2ccccc2nc2ccccc12`, the IC50 (in general, the concentration needed to halve the response being measured) amounted to 11.6 µM in assay [1]; 31.8 µM in assay [2]; 11.6 µM in assay [3]; 13 µM in assay [4]; 12.9 µM in [5]; 14.9 µM in assay [6]. Further, the IC50 in assay [7] came out at 8.2 µM; in [8] it was 20.4 µM; in [9], 14.4 µM; in assay [10], 31.8 µM; in assay [11], 6.2 µM; in assay [12], 10.5 µM. In addition, the IC50 in assay [13] was 12.1 µM; in [14], 9.8 µM; in assay [15], 16.7 µM; in assay [16], 14.9 µM; in assay [17], 16.7 µM; in assay [18], 34.4 µM.
Regarding `N=C(N)SCc1nc2ccccc2nc1CSC(=N)N`, the IC50 in assay [1], in assay [2], in assay [3], in assay [4], in assay [5] and in [6] was > 50 µM in each case. For the same compound, the IC50 in assay [7], in assay [8], in [9], in assay [10], in [11] and in assay [12] was > 50 µM throughout. Moreover, the IC50 in assay [13], in [14], in assay [15], in assay [16], in assay [17] and in assay [18] was > 50 µM each time.
As for `N=C(N)SCc1ccc2c(c1)C(=O)c1ccccc1C2=O`, the IC50 in assay [1] was found to be 6.3 µM; in assay [2] it was 29.8 µM; in assay [19] it was 8.1 µM; in assay [20], 20.4 µM; in assay [3], 7.4 µM; in [21] it was 17 µM. Besides, the IC50 was found to be 21 µM in assay [22]; 9.4 µM in assay [4]; 28.9 µM in assay [23]; 7.4 µM in [24]; 31.2 µM in assay [5]; 22.9 µM in [6]. Besides, the IC50 in assay [7] worked out at 7.9 µM; in [8], 4.1 µM; in assay [9], 10.3 µM; in assay [10] it was 20.2 µM; in assay [11] it was 7.6 µM; in assay [12], 9 µM. Besides, the IC50 in [13] was determined as 7.6 µM; in assay [14], 6.8 µM; in [15], 10.7 µM; in assay [16], 8.7 µM; in [17], 8.5 µM; in [18] it was 9.7 µM.
In the case of `N=C(N)[Se]Cc1ccc2c(c1)C(=O)c1ccccc1C2=O`, the IC50 is 11.3 µM in assay [1]; 21.4 µM in assay [2]; > 50 µM in [3]; 17.4 µM in [4]; 8.2 µM in assay [5]; 6.2 µM in assay [6]. In addition, the IC50 in assay [7] is > 50 µM; in [8] it was > 50 µM; in [9], 5.9 µM; in [10], > 50 µM; in assay [11], 1.9 µM; in [12], > 50 µM. Besides, the IC50 in assay [13] was > 50 µM; in assay [14] it was 31.4 µM; in assay [15], 12.6 µM; in assay [16], 2.2 µM; in assay [17], 14.5 µM; in [18], 8.9 µM.
Take `N=C(N)SCc1ccc([N+](=O)[O-])o1`: the IC50 in [1], in assay [2], in assay [3], in assay [4], in assay [5] and in [6] was > 50 µM in each case. Besides, the IC50 is > 50 µM in assay [7]; > 50 µM in assay [8]; 7 µM in assay [9]; > 50 µM in [10]; > 50 µM in [11]; > 50 µM in assay [12]. For the same compound, the IC50 in assay [13] is > 50 µM; in assay [14], > 50 µM; in assay [15], 30.8 µM; in [16], > 50 µM; in assay [17], > 50 µM; in [18] it was > 50 µM.
Take `O=c1[nH]cc(F)c(=O)[nH]1` [FLUOROURACIL]: the IC50 in [19] was 25 µM; in [20] it was 41.1 µM; in assay [21] it was > 50 µM; in assay [22], 6.8 µM; in assay [23], > 50 µM; in assay [24] it was 6.3 µM. The IC50 in assay [9] is 27.8 µM; in assay [10], > 50 µM; in assay [15] it was > 50 µM.
Regarding `N=C(N)[Se]CN1C(=O)c2ccccc2C1=O`, the half-maximal inhibitory concentration (IC50) in assay [1] was found to be 9.3 µM; in assay [2], 18.8 µM; in assay [3] it was 15.3 µM; in [4], 19 µM; in assay [5], 6.9 µM; in assay [6], 14 µM. The IC50 in assay [7] was determined as 18.8 µM; in [8] it was 19.8 µM; in [9] it was 15.6 µM; in assay [10] it was 29.2 µM; in [11] it was 5.5 µM; in assay [12] it was 19.1 µM. The IC50 was determined as 23.5 µM in assay [13]; 12.6 µM in assay [14]; 17.9 µM in [15]; 7.8 µM in [16]; 13.2 µM in assay [17]; 11.2 µM in assay [18].
As to `N=C(N)[Se]Cc1cc2c(cc1Br)OCO2`, the IC50 was 21.8 µM in [1]; > 50 µM in assay [2]; 24.7 µM in assay [3]; > 50 µM in assay [4]; > 50 µM in assay [5]; > 50 µM in [6]. Besides, the IC50 in [7] is 36.9 µM; in assay [8] it was > 50 µM; in [9], 23.9 µM; in assay [10] it was > 50 µM; in [11], 36.3 µM; in [12], > 50 µM. For the same compound, the IC50 in assay [13] is > 50 µM; in [14], 16.5 µM; in [15], 31.8 µM; in [16], > 50 µM; in assay [17], > 50 µM; in assay [18], > 50 µM.
Consider `N=C(N)SCc1ccc2ccccc2n1`, for which the IC50 in [1] is 39.2 µM; in assay [2], > 50 µM; in assay [3] it was > 50 µM; in assay [4], > 50 µM; in assay [5], 31.6 µM; in assay [6], > 50 µM. Moreover, the IC50 in assay [7] is 25.7 µM; in assay [8], > 50 µM; in assay [9], 22.9 µM; in [10] it was > 50 µM; in assay [11] it was > 50 µM; in assay [12], 37.3 µM. Also, the IC50 in assay [13] was > 50 µM; in assay [14], > 50 µM; in assay [15] it was 28.5 µM; in [16], > 50 µM; in assay [17] it was > 50 µM; in assay [18], > 50 µM.
